# Key:
# [1] = test system: Enterococcus faecalis; assay: Bactericidal activity against 12.5 hrs peripheral compartment culture samples of Enterococcus faecalis ATCC 29212 in two-compartment pharmacokinetic/pharmacodynamic model assessed as effect on bacterial count at 200 mg, bid administered as 0.5 hr infusion; assay type: functional
# Method in brief: (§1)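 An 18-h culture concentrated 50-fold was injected into the peripheral compartment 3 h pre-sampling (~10^8 CFU/ml E. faecalis, 10^9 S. aureus). Counts came from dilution plating (detection limit 2–3 log10 CFU/ml), expressed as Δlog CFU/ml from treatment start. Run in duplicate.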
# [2] = test system: Enterococcus faecalis; assay: Bactericidal activity against 48 hrs peripheral compartment culture samples of Enterococcus faecalis ATCC 29212 in two-compartment pharmacokinetic/pharmacodynamic model assessed as effect on bacterial count at 200 mg, bid administered as 0.5 hr infusion; assay type: functional; method in brief: as §1
# [3] = test system: Enterococcus faecalis; assay: Bactericidal activity against 2 hrs peripheral compartment culture samples of Enterococcus faecalis ATCC 29212 in two-compartment pharmacokinetic/pharmacodynamic model assessed as effect on bacterial count at 600 mg, bid administered as 0.5 hr infusion; assay type: functional; method in brief: as §1
# [4] = test system: Enterococcus faecalis; assay: Bactericidal activity against 12 hrs peripheral compartment culture samples of Enterococcus faecalis ATCC 29212 in two-compartment pharmacokinetic/pharmacodynamic model assessed as effect on bacterial count at 600 mg, bid administered as 0.5 hr infusion; assay type: functional
# Method in brief: (§2)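 Two-compartment hollow-fibre model in cation-adjusted, protein-free MH broth, 37°C. Linezolid given as simulated 0.5-h infusion twice daily. Inoculum grown 18 h, concentrated 50-fold and placed in the peripheral compartment 3 h before t0. Peripheral samples at set times counted by dilution plating. First 10-fold dilution not plated, limiting detection to 2–3 log10 CFU/ml. Δlog CFU/ml taken from t0 count. Duplicates.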
# [5] = test system: Enterococcus faecalis; assay: Bactericidal activity against 2 hrs peripheral compartment culture samples of Enterococcus faecalis Ef1497 in two-compartment pharmacokinetic/pharmacodynamic model assessed as effect on bacterial count at 600 mg, bid administered as 0.5 hr infusion; assay type: functional; method in brief: as §1
# [6] = test system: Enterococcus faecalis; assay: Bactericidal activity against 12.5 hrs peripheral compartment culture samples of Enterococcus faecalis Ef1497 in two-compartment pharmacokinetic/pharmacodynamic model assessed as effect on bacterial count at 600 mg, bid administered as 0.5 hr infusion; assay type: functional; method in brief: as §1
# [7] = test system: Enterococcus faecalis; assay: Bactericidal activity against 14 hrs peripheral compartment culture samples of Enterococcus faecalis Ef1497 MutM3 in two-compartment pharmacokinetic/pharmacodynamic model assessed as effect on bacterial count at 600 mg, bid administered as 0.5 hr infusion; assay type: functional; method in brief: as §1
# [8] = Cmax in two-compartment pharmacokinetic/pharmacodynamic model at 600 mg, bid administered as 0.5 hrs infusion; assay type: ADME, organism-based; set-up: dose 600 mg; conditions: iv
# [9] = Cmax in two-compartment pharmacokinetic/pharmacodynamic model at 800 mg, bid administered as 0.5 hrs infusion; assay type: ADME, organism-based; set-up: dose 800 mg; conditions: iv
# [10] = Tmax in two-compartment pharmacokinetic/pharmacodynamic model at 800 mg, bid administered as 0.5 hrs infusion; assay type: ADME, organism-based; conditions: iv
# Method in brief: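 Two-compartment in vitro hollow-fibre model in cation-adjusted, protein-free Mueller-Hinton broth at 37°C. Human total-plasma linezolid profile simulated as 0.5-h infusion every 12 h for 48 h, computer-controlled syringe pump into central compartment. […] Peripheral samples assayed by validated HPLC-UV (quantification limit 0.39 μg/ml). Tmax read directly from concentration-time profiles. Run in duplicate.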
# [11] = Residual concentration at the end of the administration interval in two-compartment pharmacokinetic/pharmacodynamic model at 200 mg, bid administered as 0.5 hrs infusion; assay type: ADME; conditions: iv, read-out: Drug uptake
# [12] = AUC in two-compartment pharmacokinetic/pharmacodynamic model at 600 mg, bid administered as 0.5 hrs infusion; assay type: ADME; conditions: iv
# [13] = Total clearance in two-compartment pharmacokinetic/pharmacodynamic model at 600 mg, bid administered as 0.5 hrs infusion; assay type: ADME, organism-based; conditions: iv
# [14] = Cmax in healthy human at 600 mg, iv, bid administered as 0.5 hr infusion; assay type: ADME, organism-based; set-up: dose 600 mg, route intravenous; conditions: in vivo
# [15] = AUC in healthy human at 600 mg, iv, bid administered as 0.5 hr infusion; assay type: ADME, organism-based; conditions: plasma
# [16] = test system: Staphylococcus aureus; assay: Bactericidal activity against 1 hr peripheral compartment culture samples of Staphylococcus aureus RN4220 in two-compartment pharmacokinetic/pharmacodynamic model assessed as effect on bacterial count at 600 mg, bid administered as 0.5 hr infusion; assay type: functional; method in brief: as §2
# [17] = test system: Staphylococcus aureus; assay: Bactericidal activity against 2 hrs peripheral compartment culture samples of Staphylococcus aureus RN4220 in two-compartment pharmacokinetic/pharmacodynamic model assessed as effect on bacterial count at 600 mg, bid administered as 0.5 hr infusion; assay type: functional; method in brief: as §1
# [18] = test system: Staphylococcus aureus; assay: Bactericidal activity against 12.5 hrs peripheral compartment culture samples of Staphylococcus aureus RN4220 in two-compartment pharmacokinetic/pharmacodynamic model assessed as effect on bacterial count at 600 mg, bid administered as 0.5 hr infusion; assay type: functional; method in brief: as §1
# [19] = test system: Staphylococcus aureus; assay: Bactericidal activity against 13 hrs peripheral compartment culture samples of Staphylococcus aureus RN4220 in two-compartment pharmacokinetic/pharmacodynamic model assessed as effect on bacterial count at 600 mg, bid administered as 0.5 hr infusion; assay type: functional; method in brief: as §1
# [20] = test system: Staphylococcus aureus; assay: Bactericidal activity against 14 hrs peripheral compartment culture samples of Staphylococcus aureus RN4220 in two-compartment pharmacokinetic/pharmacodynamic model assessed as effect on bacterial count at 600 mg, bid administered as 0.5 hr infusion; assay type: functional; method in brief: as §1
# [21] = test system: Enterococcus faecalis; assay: AUBC (0 to 24 hrs) in Enterococcus faecalis ATCC 29212 in two-compartment pharmacokinetic/pharmacodynamic model at 200 mg, bid administered as 0.5 hr infusion for 2 days; assay type: functional
# Method in brief: (§3)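 Hollow-fibre two-compartment model in cation-adjusted, protein-free MH broth at 37°C. Human total-plasma linezolid profile simulated as 0.5-h infusion every 12 h for 48 h. Concentrated 18-h culture injected into the peripheral compartment 3 h before first sample, giving about 10^8 (E. faecalis) or 10^9 (S. aureus) CFU/ml. Viable counts by dilution plating over 0–24 h. Area indices calculated versus growth control curve. Duplicate runs.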
# [22] = test system: Staphylococcus aureus subsp. aureus RN4220; assay: ABBC (0 to 24 hrs) in Staphylococcus aureus RN4220 MutS2 in two-compartment pharmacokinetic/pharmacodynamic model at 600 mg, bid administered as 0.5 hr infusion for 2 days; method in brief: as §3
# [23] = test system: Enterococcus faecalis; assay: ABBC (0 to 24 hrs) in Enterococcus faecalis ATCC 29212 in two-compartment pharmacokinetic/pharmacodynamic model at 600 mg, bid administered as 0.5 hr infusion for 2 days; assay type: functional; method in brief: as §3
# [24] = test system: Enterococcus faecalis; assay: ABBC (0 to 24 hrs) in Enterococcus faecalis Ef1497 MutM3 in two-compartment pharmacokinetic/pharmacodynamic model at 600 mg, bid administered as 0.5 hr infusion for 2 days; assay type: functional; method in brief: as §3
# [25] = Cmax in two-compartment pharmacokinetic/pharmacodynamic model at 600 mg, bid administered as 0.5 hr infusion over 24 hrs; assay type: ADME, organism-based; set-up: dose 600 mg; conditions: iv
# [26] = Total clearance in two-compartment pharmacokinetic/pharmacodynamic model at 200 mg, bid administered as 0.5 hr infusion over 24 hrs; assay type: ADME, organism-based; conditions: in vivo, iv
# [27] = Total clearance in two-compartment pharmacokinetic/pharmacodynamic model at 600 mg, bid administered as 0.5 hr infusion over 24 hrs; assay type: ADME, organism-based; conditions: in vivo, iv
# [28] = Apparent volume of distribution in two-compartment pharmacokinetic/pharmacodynamic model at 200 mg, bid administered as 0.5 hr infusion over 24 hrs; assay type: ADME, organism-based; conditions: in vivo, iv
# [29] = in vitro; conditions: two-compartment pharmacokinetic/pharmacodynamic model, iv, 200 mg
compound,measurement,setting,value
CC(=O)NC[C@H]1CN(c2ccc(N3CCOCC3)c(F)c2)C(=O)O1 [LINEZOLID],log10CFU/ml,[1],0.26
same,log10CFU/ml,[2],1.23
same,log10CFU/ml,[3],-0.08
same,log10CFU/ml,[4],0.15
same,log10CFU/ml,[5],0.08
same,log10CFU/ml,[6],-0.14
same,log10CFU/ml,[7],0.28
same,Cmax,[8],13400 ng/mL
same,Cmax,[9],19200 ng/mL
same,Tmax,[10],0.5 h
same,concentration at 0.5 h,[11],390 ng/mL
same,AUC at 0.5 h,[12],43000 ng·h/mL
same,clearance,[13],232 mL/min
same,Cmax,[14],14100 ng/mL
same,AUC at 0.5 h,[15],88100 ng·h/mL
same,log10CFU/ml,[16],-0.07
same,log10CFU/ml,[17],-0.26
same,log10CFU/ml,[18],-0.26
same,log10CFU/ml,[19],-0.22
same,log10CFU/ml,[20],-0.24
same,AUBC,[21],214 log10CFU/ml.hr
same,ABBC,[22],-2.27 log10CFU/ml.hr
same,ABBC,[23],1.32 log10CFU/ml.hr
same,ABBC,[24],-2.66 log10CFU/ml.hr
same,Cmax,[25],14600 ng/mL
same,clearance,[26],252 mL/min
same,clearance,[27],215 mL/min
same,Vd,[28],137 L
same,half-life,[29],6.27 h
